Results pooled from the literature.
Lines come from different studies, so protocols differ.
Cell line: HepG2
Read-out: cell growth or viability

Compound | assay | conditions | endpoint | result
CCOC(=O)c1ccc(NC(=O)C2=C3C(=Nc4ccccc43)NC2=O)cc1 | MTT | 50 µM, 24 h | viability | 42.7%
CC(C)c1ccc(/C=C2\SC(=S)N(CC(=O)Nc3ccccc3)C2=O)cc1 | MTT | 10 µM | inhibition | 17.5%
Cc1cc(=O)oc2ccc(-c3cc(-c4ccc(Br)cc4)nc(N)n3)c(O)c12 | MTT | 32 µg/mL, 72 h | inhibition | 8%
COc1ccc(NC(=O)c2c(Nc3ccccc3)sc(C(=O)NN=Cc3cc(OC)c(OC)c(OC)c3)c2NC(C)=O)cc1 | SRB | 100 µM, 48 h | viability | 33.9%
CCOC(=O)c1ccc(-n2c(N)c(C#N)c(CC#N)c(C#N)c2=O)cc1 | MTT | 100 µM, 24 h | viability | 24.5%
CCOc1ccc(-c2nc3ccccc3n2Cc2ccccc2)cc1 | MTT |  | IC50 | 33.8 µM
COc1cccc(NC(=O)CN2C(=O)/C(=C/c3ccc(F)cc3)SC2=S)c1 | MTT | 10 µM | inhibition | 10.2%
COc1ccc(NC(=O)c2c(Nc3ccccc3)sc(C(=O)NN=Cc3ccc(Cl)cc3)c2NC(C)=O)cc1 | SRB | 100 µM, 48 h | viability | 52.6%
Cc1cc(=O)oc2ccc(-c3cc(-c4ccccc4)nc(N)n3)c(O)c12 | MTT | 128 µg/mL, 72 h | inhibition | 20%
COc1ccc(C=NNC(=O)c2sc(Nc3ccccc3)c(C(=O)Nc3ccc(OC)cc3)c2NC(C)=O)cc1 | SRB | 0.1 µM, 48 h | viability | 76.5%
Cc1ccc2nc(-c3ccc([N+](=O)[O-])cc3)[nH]c2c1 | MTT | 48 h | IC50 | 18.6 µM
COc1ccc(NC(=O)c2c(Nc3ccccc3)sc(C#N)c2NC(=O)CNc2ccccc2[N+](=O)[O-])cc1 | SRB | 100 µM, 48 h | viability | 89.7%
Cc1ccc2nc(-c3ccc4c(c3)OCO4)[nH]c2c1 | MTT | 48 h | IC50 | 79 µM
CC(=O)Nc1cccc(-n2c(=O)n(C3CC3)c(=O)c3c(Nc4ccc(I)cc4F)n(C)c(=O)c(C)c32)c1 | resazurin | 780 pM, 72 h | viability | 99.5%
CCn1cc(-c2nc(C)no2)c(=O)c2cc(F)c(N3CCC(C)(C)CC3)cc21 | ATP luminescence | 48 h | EC50 | > 40 µM
COc1cccc(-c2nc3ccccc3[nH]2)c1 | MTT | 48 h | IC50 | 47.1 µM
Cc1cc(Nc2ccc(C(=O)N/N=C/c3cccs3)cc2)c2cccc(O)c2n1 | MTT | 20 µM | inhibition | 49%
c1cncc(-c2nc3ccccc3[nH]2)c1 | MTT | 48 h | IC50 | 70.6 µM
Cc1cc(Nc2ccc(C(=O)N/N=C/c3ccc(N(C)C)cc3)cc2)c2cccc(O)c2n1 | MTT | 20 µM | inhibition | 40.8%
CC(C)(CO)Cn1nc(-c2ccc3cc(OC4CC4)ccc3c2)c2c(N)ncnc21 |  |  | GI50 | > 10 µM
Cc1cc(=O)oc2ccc(-c3cc(-c4ccc(Cl)cc4)nc(N)n3)c(O)c12 | MTT | 128 µg/mL, 72 h | inhibition | 87%
COc1ccc(NC(=O)c2c(Nc3ccccc3)sc(C#N)c2NC(=O)CNc2ccc(Br)cc2)cc1 | SRB | 0.1 µM, 48 h | viability | 70.4%
CCOC(=O)c1ccc(N2C(N)=C(C#N)C3(C(=O)Nc4ccccc43)C(C#N)=C2O)cc1 (stereo not shown) | MTT | 12.5 µM, 24 h | viability | 37.7%

Compound | assay | conditions | endpoint | result
CCn1cc(-c2nc(C)no2)c(=O)c2cc(F)c(N3CCC(CN4CCOCC4)CC3)cc21 | ATP luminescence | 48 h | EC50 | > 40 µM
Cc1ccc2nc(-c3cccc([N+](=O)[O-])c3)[nH]c2c1 | MTT | 48 h | IC50 | 71.4 µM
COc1ccc(-c2cc(-c3ccc4oc(=O)cc(C)c4c3O)nc(N)n2)cc1 | MTT | 32 µg/mL, 72 h | inhibition | 15%
Cc1cc(Nc2ccc(C(=O)N/N=C/c3ccc(C)s3)cc2)c2cccc(O)c2n1 | MTT | 20 µM | inhibition | 46.3%
CCOC(=O)c1ccc(-n2c(C)cc(/C=C/c3ccc(OC)cc3)c(C#N)c2=O)cc1 | MTT | 12.5 µM, 24 h | viability | 83.5%
O=C(CN1C(=O)/C(=C/c2ccccn2)SC1=S)Nc1ccccc1 | MTT | 10 µM | inhibition | 10.2%
C=CCn1c(-c2ccc([N+](=O)[O-])cc2)nc2ccccc21 | MTT |  | IC50 | 36.8 µM
COc1ccc(NC(=O)c2c(Nc3ccccc3)sc(C#N)c2NC(=O)CNc2ccc(Cl)cc2)cc1 | SRB | 1 µM, 48 h | viability | 45.3%
CCn1cc(-c2nc(C)no2)c(=O)c2cc(F)c(N3CCN(C)CC3)cc21 | ATP luminescence | 48 h | EC50 | > 40 µM
Cc1ccc(-c2cc(-c3ccc4oc(=O)cc(C)c4c3O)nc(N)n2)cc1 | MTT | 32 µg/mL, 72 h | inhibition | 0%
COc1cccc(NC(=O)CN2C(=O)/C(=C/c3ccccc3)SC2=S)c1 | MTT | 10 µM | inhibition | 11.8%
CCn1cc(-c2nc(C)no2)c(=O)c2cc(F)c(N3CCCC3)cc21 | ATP luminescence | 48 h | EC50 | > 40 µM
COc1ccc(NCC(=O)Nc2c(C#N)sc(Nc3ccccc3)c2C(=O)Nc2ccc(OC)cc2)cc1 | SRB | 1 µM, 48 h | viability | 71.6%
O=C(CN1C(=O)/C(=C/c2ccc[nH]2)SC1=S)Nc1ccccc1 | MTT | 10 µM | inhibition | 9.65%
CCOC(=O)c1cn(CC)c2cc(N3CCC(C)CC3)c(F)cc2c1=O | ATP luminescence | 48 h | EC50 | > 40 µM
O=C(CN1C(=O)/C(=C/c2ccccc2)SC1=S)Nc1ccccc1 | MTT | 10 µM | inhibition | 31.3%
CCOC(=O)c1ccc(-n2c(-c3ccc(C)cc3)cc(-c3ccc(O)cc3)c(C#N)c2=O)cc1 | MTT | 50 µM, 24 h | viability | 25.6%
Cc1ccc2nc(-c3ccc(Cl)c(Cl)c3)n(Cc3ccccc3)c2c1 | MTT |  | IC50 | > 100 µM
O=C(CN1C(=O)/C(=C/c2ccccc2F)SC1=S)Nc1ccccc1 | MTT | 10 µM | inhibition | 7.65%
COc1cc2ncnc(Nc3ccc(F)c(Cl)c3)c2cc1NC(=O)N/N=C/c1cccn1CCN(C)C | MTT | 72 h | IC50 | 0.11 µM
CCOC(=O)c1ccc(-n2c(C)cc(/C=C/c3ccc(OCC)cc3)c(C#N)c2=O)cc1 | MTT | 100 µM, 24 h | viability | 40.7%
COc1ccc(NC(=O)c2c(Nc3ccccc3)sc(C(=O)NN=Cc3ccc(Br)cc3)c2NC(C)=O)cc1 | SRB | 10 nM, 48 h | viability | 92.7%
Cc1cc(=O)oc2ccc(-c3cc(-c4cccc(Cl)c4)nc(N)n3)c(O)c12 | MTT | 128 µg/mL, 72 h | inhibition | 31%
